Test results published in ChEMBL document CHEMBL4325839, “Design, synthesis and biological evaluations of quaternization harman analogues as potential antibacterial agents” (Eur J Med Chem, 2018).
In brackets after ≈: the same amount, converted by molar mass.

Tests used:
Staphylococcus aureus [1] = experiment: Antibacterial activity against methicillin-resistant Staphylococcus aureus ATCC 43300 after 12 to 14 hrs by double dilution method; assay type: functional
In short: (§1)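 Broth double-dilution MIC per NCCLS. Bacteria at 1×10^6 CFU/mL in Luria-Bertani medium. Compounds dissolved in DMSO as stock, then diluted in medium to 200, 100, 50, 25, 12.5, 6.25 and 3.125 nmol/mL (DMSO <0.5%); some also tested at 256–1 µg/mL. Incubated at 37 °C for 12–14 h. MIC read as lowest concentration giving visible growth inhibition.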

Ralstonia solanacearum = experiment: Antibacterial activity against Ralstonia solanacearum CGMCC 1.12711 measured after 12 to 14 hrs by double dilution method; assay type: functional; in short: as §1
Bacillus subtilis = experiment: Antibacterial activity against Bacillus subtilis 769 after 12 to 14 hrs by double dilution method; assay type: functional
Bacillus cereus = experiment: Antibacterial activity against Bacillus cereus CGMCC 1.1846 after 12 to 14 hrs by double dilution method; assay type: functional
Staphylococcus aureus [2] = experiment: Antibacterial activity against Staphylococcus aureus CGMCC 1.8721 after 12 to 14 hrs by double dilution method; assay type: functional
Escherichia coli = experiment: Antibacterial activity against Escherichia coli CGMCC 1.1636 after 12 to 14 hrs by double dilution method; assay type: functional
[3] = Cytotoxicity against human L02 cells assessed as cell viability at 8 ug/ml by MTT assay; assay type: cell-based; conditions: read-out: Activity
In short: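 MTT viability assay on normal cells (MARC 145 monkey kidney, L02 human hepatocyte) exposed to 8 µg/mL; MTT in PBS then 4 h at 37 °C, 5% CO2; formazan dissolved in DMSO with 15 min shaking; absorbance at 540 nm; viability = treated/untreated absorbance × 100%.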

[4] = Cytotoxicity against […] MARC145 cells assessed as cell viability at 8 ug/ml by MTT assay; assay type: cell-based; conditions: chlorocebus aethiops, read-out: Activity

Compound	MIC (Staphylococcus aureus [1])	MIC (Ralstonia solanacearum)	MIC (Bacillus subtilis)	MIC (Bacillus cereus)	MIC (Staphylococcus aureus [2])	MIC (Escherichia coli)	viability at 8 ug/ml [3]	viability at 8 ug/ml [4]
COc1ccc2[nH]c3c(-c4ccco4)[n+](Cc4ccccc4)ccc3c2c1	100 µM	100 µM	50 µM	200 µM	100 µM	> 200 µM		
c1ccc(C[n+]2ccc3c([nH]c4ccccc43)c2-c2ccccn2)cc1	> 200 µM	> 200 µM	> 200 µM	> 200 µM	> 200 µM	> 200 µM		
c1ccc(C[n+]2ccc3c([nH]c4ccccc43)c2-c2ccco2)cc1	100 µM	100 µM	100 µM	> 200 µM	100 µM	> 200 µM		
COC(=O)c1ccc(-c2c3[nH]c4ccc(OC)cc4c3cc[n+]2Cc2ccccc2F)cc1	200 µM	150 µM	100 µM	200 µM	200 µM			
c1ccc(-c2nccc3c2[nH]c2ccccc23)nc1	> 200 µM	> 200 µM	> 200 µM	> 200 µM	> 200 µM	> 200 µM		
COc1ccc2[nH]c3c(-c4ccco4)[n+](Cc4ccc(C(F)(F)F)cc4)ccc3c2c1	25 µM	25 µM	25 µM	50 µM	25 µM	50 µM	74.3%	88.5%
COc1ccc2[nH]c3c(-c4ccc5c(c4)OCO5)[n+](Cc4ccc(C)cc4)ccc3c2c1	25 µM	25 µM	25 µM	50 µM	25 µM	200 µM	82.2%	98.5%
COC(=O)c1ccc(-c2c3[nH]c4ccc(OC)cc4c3cc[n+]2Cc2ccc(Br)cc2)cc1	37.5 µM	25 µM	25 µM	37.5 µM	25 µM		73.5%	94.8%
COc1ccc2[nH]c3c(-c4ccccn4)[n+](Cc4ccccc4)ccc3c2c1	> 200 µM	> 200 µM	> 200 µM	> 200 µM	> 200 µM	> 200 µM		
COC(=O)c1ccc(-c2c3[nH]c4ccc(OC)cc4c3cc[n+]2Cc2ccc(C(F)(F)F)cc2)cc1	25 µM	25 µM	25 µM	25 µM	25 µM	200 µM	71.6%	93.2%
COC(=O)c1ccc(-c2c3[nH]c4ccccc4c3cc[n+]2Cc2ccc(C)cc2)cc1	50 µM	50 µM	50 µM	100 µM	50 µM	200 µM		
COC(=O)c1ccc(-c2c3[nH]c4ccc(OC)cc4c3cc[n+]2Cc2cccc(Br)c2)cc1	50 µM	25 µM	25 µM	75 µM	50 µM			
COc1ccc2[nH]c3c(-c4ccc5c(c4)OCO5)nccc3c2c1	200 µM (≈ 63.7 µg/mL)	> 200 µM	> 200 µM	> 200 µM	200 µM (≈ 63.7 µg/mL)	> 200 µM		
COc1ccc2[nH]c3c(-c4ccccn4)nccc3c2c1	> 200 µM	> 200 µM	> 200 µM	> 200 µM	> 200 µM	> 200 µM		
COC(=O)c1ccc(-c2c3[nH]c4ccc(OC)cc4c3cc[n+]2Cc2ccc(F)cc2F)cc1	> 200 µM	100 µM	100 µM	200 µM	100 µM			
FC(F)(F)c1ccc(C[n+]2ccc3c([nH]c4ccccc43)c2-c2ccccn2)cc1	50 µM	50 µM	50 µM	100 µM	25 µM	> 200 µM		
COC(=O)c1ccc(-c2c3[nH]c4ccccc4c3cc[n+]2Cc2ccccc2)cc1	200 µM	100 µM	100 µM	200 µM	100 µM	> 200 µM		
COC(=O)c1ccc(-c2c3[nH]c4ccc(OC)cc4c3cc[n+]2Cc2ccc(Cl)cc2)cc1	100 µM	37.5 µM	50 µM	50 µM	50 µM			
COc1ccc2[nH]c3c(-c4ccccn4)[n+](Cc4ccc(C(F)(F)F)cc4)ccc3c2c1	100 µM	100 µM	100 µM	200 µM	100 µM	> 200 µM		
COc1ccc2[nH]c3c(-c4ccco4)nccc3c2c1	> 200 µM	> 200 µM	> 200 µM	> 200 µM	> 200 µM	> 200 µM		
